# Many of the other results were omitted from the sample, so hits are more common in it than they were.
# PTEN del growth: growth suppressors of cells with PTEN tumor suppressor deletion; HCT116 PTEN-null viability, CellTiter-Glo, 60 h; stronger effect = lower value; viability, % at 10 µM; 1.2% of 140,000 active; AID 827;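 active = viability at or below a set limit, 4 SD under the median of all tested compounds, cut at about 3.7% in these data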;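 note: PTEN knockout HCT116 line with beta catenin targeted HCT116 as companion control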
# H69AR inhibit: growth inhibitors of human H69AR lung tumor cells. 6% of 85,000 active. H69AR lung tumor viability, ATP luminescence, 72 h; stronger effect = lower value. viability, % at 10 µM;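 active = viability at or below 40%; inactive = viability above 40%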;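 note: multidrug resistant small cell line overexpressing MRP-1 efflux transporter; 100% = mean luminescence of untreated control wells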
# HCT116 bCat-KO: beta-catenin-lacking colon tumor cell growth suppression; HCT116 beta-catenin knockout viability, CellTiter-Glo, 60 h; stronger effect = lower value; viability, % at 10 µM; 1.5% of 140,000 active; AID 818;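 active = viability at or under a set limit, the compound median less 4 SD, cut at about 6% in these data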;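 note: 0% = Hyamine 1622 control at 20 µM and 100% = untreated cell control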
# HUVEC inhibit: human endothelial cell proliferation inhibition; HUVEC proliferation, CellTiter-Glo luminescence, 72 h; stronger effect = lower value; viability, % at 10 µM (by protocol); 1.1% of 86,000 active; AID 648;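 active = viability at or below 30%; inactive = viability above 30%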;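 note: 100% = median luminescence of DMSO-only cell control wells on each plate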
# Fibroblast inh: blocks proliferation of human lung fibroblasts; viability, % at 10 µM; 1.1% of 85,000 active; LL 47 human lung fibroblast viability, ATP luminescence; stronger effect = lower value;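 active = viability at or below 50% in the single dose screen; inactive = viability above 50%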;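 note: compound exposure lasted 72 h before the ATP readout; 100% = median luminescence of untreated cell-only wells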
#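 Signal: luminescent ATP detection, CellTiter-Glo; assay system: LL 47 human lung fibroblasts; input: 1,150 cells/well; incubation: overnight cell rest, 72 h compound treatment at 37 °C; measure: % viability versus median cells-only luminescence; medium: IMEM growth medium with 15% fetal bovine serum; dosing: compound addition at 0.1% DMSO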
# An asterisk follows results filed as active; . = no result given.
SMILES,PTEN del growth,H69AR inhibit,HCT116 bCat-KO,HUVEC inhibit,Fibroblast inh
Cn1c(SCC(=O)NNC(=O)Cc2ccccc2)nnc1-c1ccccc1,90,.,96,.,.
O=C1NCCCC2c3c(cc(Br)c(O)c3Br)OC12N1CCOCC1 (stereo unspecified),99,100,101,100,109
Cc1c(NC(=S)NC(NC(=O)C(C)(C)C)C(Cl)(Cl)Cl)c(=O)n(-c2ccccc2)n1C (stereo unspecified),102,.,92,.,.
CN(C)CCCN1c2ccccc2CCc2ccc(Cl)cc21,1.6*,96,1.7*,59,64
CCCCn1c(SCC(=O)c2ccc(OC)cc2OC)nc2cc(S(N)(=O)=O)ccc21,94,73,87,113,102
Nc1nc(Cl)cc(N2CCC(c3cc(-c4ccc(Cl)cc4Cl)n[nH]3)CC2)n1,4,.,3.2*,.,.
CCN1CCN(C2=C(Cl)C(=O)N(Cc3ccccc3)C2=O)CC1,88,47,77,93,95
Cc1c(C(=O)NCc2ccccc2)oc2ccc(S(=O)(=O)N3CCC4(CC3)OCCO4)cc12,66,73,76,84,91
CC(=O)c1ccc(NC(=O)c2ccc3nc(-c4ccco4)c(-c4ccco4)nc3c2)cc1,93,2.4*,91,49,86
CCN(CC)S(=O)(=O)c1ccc2oc(C(=O)NCc3ccc(F)cc3)c(C)c2c1,62,33*,61,65,90
CCCCOc1ccc(-c2nc(SCC(N)=O)n[nH]2)cc1,98,89,99,98,111
COc1ccc(-n2c(=S)[nH]c3cc(C(=O)NCCCN4CCCC4=O)ccc3c2=O)cc1,13,98,5.2*,92,93
Cn1c(C(=O)N2CCCC(C(=O)NCCCSC3CCCCC3)C2)cc2sccc21 (stereo unspecified),67,29*,71,71,94
Cc1nn(-c2nc3ccccc3[nH]2)c(N)c1-c1ccccc1,7,20*,13,80,69
Cc1ccc(N2C(=O)[C@@H]3C(C(=O)C(c4ccccc4)c4ccccc4)=NN[C@@H]3C2=O)cc1,90,.,89,.,.
Cn1c(C(=O)NC2CCCCC2)cc2c(=O)n(C)c3ccccc3c21,19,11*,3.4*,61,103
O=C(COC(=O)Cc1cn2ccsc2n1)Nc1nc2ccccc2s1,97,7.2*,83,96,93
Cn1cccc1/C=C1\SC(=S)N(NC(=O)c2cccc(Cl)c2)C1=O,101,.,105,.,.
COc1ccc(C(=O)NNC2=CC(=O)CC(C)(C)C2)cc1OC,93,.,101,.,.
CCn1c(=O)cc(SCC(=O)Nc2ccc(Cl)cc2)c2ccccc21,82,17*,87,82,87
COc1cc(CC(=O)OCC(=O)c2ccc3c(c2)OCCO3)cc(OC)c1OC,12,33*,15,38,53
COc1ccc(-n2c(C)cc(-c3csc(N)n3)c2C)cc1,46,.,70,.,.
C(=N\Nc1ncnc2sc3c(c12)CCC3)/c1cccs1,2.5*,.,2.1*,.,.
O=C(Oc1ccc2c(c1)OCO2)c1cc2c(s1)CCC2,2.1*,96,2.6*,55,66
Cc1ccc(-n2nc(C)c(NC(=O)CCl)c2C)cc1C,6,.,7,.,.
SMILES,PTEN del growth,H69AR inhibit,HCT116 bCat-KO,HUVEC inhibit,Fibroblast inh
O=C(N/N=C/c1ccccn1)c1cc(-c2ccncc2)nc2ccccc12,32,.,17,.,.
O=C(CCSc1nc(-c2ccc3c(c2)OCO3)cc(C(F)(F)F)n1)NCc1ccco1,58,33*,87,96,100
CC1(C)C(=O)OC(c2ccccc2)C2(CCCC2)C1=O (stereo unspecified),109,99,106,102,98
Cc1cc(C(=O)NCCCN2CCN(c3cc(Cl)ccc3C)CC2)n(-c2ccccc2)n1,38,31*,34,69,80
CCc1ccc(NC(=O)C(C)OC(=O)c2cccc(S(=O)(=O)N3CCc4ccccc4C3)c2)cc1 (stereo unspecified),79,.,78,.,.
COC(=O)C1=C(Nc2ccc(C)cc2)C=C(C)C(C(=O)OC)C1c1cccc(OC)c1 (stereo unspecified),22,17*,23,73,60
O=C/C(=C\Nc1ccc(Cl)cn1)c1nc2cc(Cl)ccc2o1,56,38*,68,35,89
COc1cccc(NC(=O)Nc2nnc(-c3ccccc3SCc3ccccc3)s2)c1,30,17*,32,79,66
O=C(NCc1ccco1)c1ccc(S(=O)(=O)N2CCCc3ccccc32)cc1,73,31*,75,84,92
O=[N+]([O-])c1ccccc1SN(Cc1ccccc1)c1ccccn1,67,.,70,.,.
Cc1cc(NC(=O)Cc2ccccc2)nc2c1c(=O)oc1ccccc12,91,.,97,.,.
Cc1cc(C)n(-c2nc(SCCN(C)C)c3c4c(sc3n2)CCCC4)n1,2.0*,2.7*,3.0*,2.3*,3.0*
COc1ccccc1NC(=S)NC1CCC(CC2CCC(NC(=S)Nc3ccccc3OC)CC2)CC1 (stereo unspecified),80,.,65,.,.
CCCS(=O)(=O)N1CCN(C(=O)c2cccc(OC)c2)CC1,106,100,87,110,101
CCCCCCc1cc2cc(C(=O)NCc3ccccc3)c(=N)oc2cc1O,94,60,99,96,86
CCC1CSC(Nc2ccc(C(=O)/C=C/c3cccc(C)c3)cc2)=N1 (stereo unspecified),21,.,11,.,.
CC(=O)N(Cc1ccc(F)cc1)C1=C(NCCc2ccccc2)C(=O)c2ccccc2C1=O,2.3*,1.2*,1.9*,4.3*,1.8*
COc1ccc(OC)c(C(=O)C2COC(=O)C2)c1 (stereo unspecified),38,26*,34,49,89
Cc1ccc2c(Cl)c(C(=O)Nc3cccnc3)sc2c1,61,.,63,.,.
CC1(C)Oc2ccccc2OC1(O)c1ccc2ccccc2n1 (stereo unspecified),79,.,86,.,.
COc1ccc(Nc2nc(N)nc(CN3CCC(Cc4ccccc4)CC3)n2)cc1,27,102,27,36,65
Cc1ccc(S(=O)(=O)N2CCN(CC(=O)N/N=C/c3ccco3)CC2)cc1,101,.,87,.,.
CCOc1ccccc1-c1nc(-c2ccc(NC(=O)Cc3ccccc3OC)cc2)no1,76,90,88,97,106
Cc1ccc(CSc2nnc(-c3ccncc3)n2CC2CCCO2)cc1 (stereo unspecified),80,83,91,95,100
Cc1ccc(Cn2ccc(NC(=O)c3nn(C)cc3[N+](=O)[O-])n2)cc1,2.6*,.,5.0*,.,.
Cn1c(N2CCN(C(=O)NC34CC5CC(CC(C5)C3)C4)CC2)nc2ccccc21,102,82,98,94,107
CCCCNC(=O)Nc1nnc(-c2ccc(OCC)cc2)o1,80,45,73,90,97
O=C(CSc1nnc(-c2ccccc2)c(-c2ccccc2)n1)Nc1ccc(Br)cn1,42,.,30,.,.
CC1(C)CC(=O)C2=C(C1)c1c(ccc3ccccc13)NC2c1ccc(Br)o1 (stereo unspecified),72,33*,59,67,97
